Experimental data published in ChEMBL document CHEMBL5385854, “Discovery of PPARγ and glucocorticoid receptor dual agonists to promote the adiponectin and leptin biosynthesis in human bone marrow mesenchymal stem cells” (Eur J Med Chem, 2023).
Active and inactive are the calls of the source. No cut-off for these calls is given here.

Legend:
[1] = Induction of adiponectin biosynthesis in human BMMSC cells assessed as adiponectin level at 10 uM measured after 7 days by ELISA (IDX Control = 100 +/- 57 pg/ml); format: functional, Mesenchymal stem cells; conditions: time 7 day
[2] = Induction of leptin biosynthesis in human BMMSC cells assessed as leptin level at 10 uM measured after 7 days by ELISA (RVB = 18 + /- 18 pg/ml); format: functional, Mesenchymal stem cells; conditions: time 7 day
Mesenchymal stem cells [3] = assay: Induction of adipogenesis in human BMMSC cells assessed as increase in lipid droplet accumulation at 30 uM after 7 days by Oil red O and hematoxylin staining based assay relative to IDX control; format: functional, cell-based; conditions: time 7.0 day
How it was run: (§1)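 hBM-MSCs grown in low-glucose DMEM (1 g/L) with 10% FBS, Glutamax and penicillin-streptomycin, then differentiated in IDX medium containing compound, refreshed on days 3 and 6. On day 7, cells fixed in 10% neutral buffered formalin for 40 min and stained with 0.2% Oil Red O for 15 min, nuclei with hematoxylin. Dye eluted in isopropanol and read at 540 nm against IDX control.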

[4] = Induction of adiponectin biosynthesis in human BMMSC cells assessed as fold increase in production at 30 uM measured after 7 days by ELISA relative to IDX control; format: functional, Mesenchymal stem cells; conditions: time 7 day, 168 h
How it was run: (§2)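 Human bone-marrow MSCs grown in low-glucose DMEM (1 g/L) with 10% FBS, 1% penicillin-streptomycin and 1% Glutamax. Compounds were given in adipogenic IDX medium, refreshed on days 3 and 6. On day 7, supernatant adiponectin was quantified by Quantikine ELISA against the IDX control. Mean ± SD, n = 3 independent experiments; one-way ANOVA with post-hoc tests.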

[5] = Induction of leptin biosynthesis in human BMMSC cells assessed as fold increase in production at 30 uM measured after 10 days by ELISA relative to control; conditions: time 10 day
[6] = Induction of leptin biosynthesis in human BMMSC cells assessed as leptin level at 1 uM measured after 7 days by ELISA (RVB = 18 + /- 18 pg/ml); format: functional, Mesenchymal stem cells; conditions: time 7 day
[7] = Induction of adiponectin biosynthesis in human BMMSC cells assessed as adiponectin level at 300 uM measured after 7 days by ELISA (IDX Control = 100 +/- 57 pg/ml); format: functional, Mesenchymal stem cells; conditions: time 7 day; how it was run: as §2
[8] = Induction of leptin biosynthesis in human BMMSC cells assessed as leptin level at 300 uM measured after 7 days by ELISA (RVB = 18 + /- 18 pg/ml); format: functional, Mesenchymal stem cells; conditions: time 7 day
Mesenchymal stem cells [9] = assay: Induction of adipogenesis in human BMMSC cells assessed as increase in lipid droplet accumulation at 5 uM after 7 days by Oil red O and hematoxylin staining based assay relative to IDX control; format: functional, cell-based; conditions: time 7.0 day; how it was run: as §1
[10] = Induction of adiponectin biosynthesis in human BMMSC cells assessed as adiponectin level at 5 uM measured after 7 days by ELISA (IDX Control = 100 +/- 57 pg/ml); format: functional, Mesenchymal stem cells; conditions: time 7 day; how it was run: as §2
[11] = Induction of leptin biosynthesis in human BMMSC cells assessed as leptin level at 5 uM measured after 7 days by ELISA (RVB = 18 + /- 18 pg/ml); format: functional, Mesenchymal stem cells; conditions: time 7 day
[12] = Induction of adiponectin biosynthesis in human BMMSC cells assessed as adiponectin level measured after 7 days by ELISA; conditions: Mesenchymal stem cells, 168 h

`COc1ccc(/C=C/C(=O)c2c(O)cc(C)oc2=O)cc1OC` gave an Activity [1] of 747 pg/mL and an Activity [2] of 80 pg/mL.

With `COc1cc(/C=C/C(=O)c2c(O)cc(C)oc2=O)ccc1O` (stereo in doubt; form 1) [listing 1 of 2 here] the Activity (Mesenchymal stem cells [3]) was “Active”.

`Cc1cc(O)c(C(=O)/C=C/c2ccccn2)c(=O)o1` showed an Activity [1] of 396 pg/mL and an Activity [2] of 95 pg/mL.

`Cc1cc(O)c(C(=O)/C=C/c2ccc3c(c2)OCO3)c(=O)o1` showed an Activity [1] of 208 pg/mL and an Activity [2] of 91 pg/mL.

Work on `Cc1cc(O)c(C(=O)/C=C/c2ccc(F)cc2)c(=O)o1` yielded an Activity [1] of 576 pg/mL and an Activity [2] of 30 pg/mL.

In the case of `COc1cc(/C=C/C(=O)c2c(O)cc(C)oc2=O)ccc1O` (stereo in doubt; form 2), the “fold change (FC)” value [4] is reported as 3.18, the Activity [1] is reported as 399 pg/mL and the Activity [2] is reported as 82 pg/mL. For the same compound, the “fold change (FC)” value [5] was 2.58.

Compound `Cc1cc(O)c(C(=O)/C=C/c2c[nH]c3ccccc23)c(=O)o1` has an Activity [1] of 396 pg/mL and an Activity [2] of 41 pg/mL.

With `Cc1cc(O)c(C(=O)/C=C/c2ccsc2)c(=O)o1` the Activity [1] was 486 pg/mL and the Activity [2] was 193 pg/mL.

For `COc1cc(/C=C/C(=O)c2c(O)cc(C)oc2=O)ccc1O` (stereo in doubt; form 1) [listing 2 of 2 here], the “fold change (FC)” value [4] was 3.3.

Compound `COc1cc(/C=C/C(=O)c2c(O)cc(C)oc2=O)ccc1F` has an Activity [1] of 567 pg/mL and an Activity [2] of 40 pg/mL.

With `C[C@@H]1C[C@H]2[C@@H]3CCC4=CC(=O)C=C[C@]4(C)[C@@]3(F)[C@@H](O)C[C@]2(C)[C@@]1(O)C(=O)CO` [DEXAMETHASONE] the Activity [6] was 632 pg/mL.

With `Cc1cc(O)c(C(=O)/C=C/c2ccc(O)c(O)c2)c(=O)o1` the Activity [1] was 243 pg/mL and the Activity [2] was 16 pg/mL.

In the case of `Cc1cc(O)c(C(=O)/C=C/c2ccccc2)c(=O)o1`, the Activity [1] is reported as 580 pg/mL and the Activity [2] is reported as 38 pg/mL.

`CC(=O)Oc1ccccc1C(=O)O` [ASPIRIN] showed an Activity [7] of 330 pg/mL and an Activity [8] of 20 pg/mL.

Compound `Cc1cc(O)c(C(=O)/C=C/c2cc(F)cc(F)c2)c(=O)o1` has an Activity [1] of 172 pg/mL and an Activity [2] of 33 pg/mL.

`Cc1cc(O)c(C(=O)/C=C/c2ccoc2)c(=O)o1` showed an Activity [1] of 320 pg/mL and an Activity [2] of 171 pg/mL.

For `Cc1cc(O)c(C(=O)/C=C/c2ccc(F)c(F)c2)c(=O)o1`, the Activity [1] was 432 pg/mL and the Activity [2] was 76 pg/mL.

Compound `Cc1cc(O)c(C(=O)/C=C/c2ccc(C)c(C)c2)c(=O)o1` has an Activity [1] of 438 pg/mL and an Activity [2] of 17 pg/mL.

With `COc1ccc(Cl)cc1C(=O)NCCc1ccc(S(=O)(=O)NC(=O)NC2CCCCC2)cc1` [GLYBURIDE] the Activity (Mesenchymal stem cells [9]) was “Active”, the Activity [10] was 475 pg/mL and the Activity [11] was 30 pg/mL.

With `CCc1ccc(CCOc2ccc(CC3SC(=O)NC3=O)cc2)nc1` (configuration not stated) [PIOGLITAZONE] the Activity (Mesenchymal stem cells [9]) was “Active”, the Activity [10] was 812 pg/mL and the Activity [11] was 33 pg/mL. It also gave an EC50 [12] of 0.6 µM.
